XBP1 UPR activ – activators of adaptive arm of unfolded protein response (XBP1) | CHO-XBP1 luciferase reporter, IRE1-XBP1 UPR activation, luminescence; percent of tunicamycin response, DMSO as zero | activation, % at 20 µM | 330,000 compounds, 0.33% hits;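 active = versus positive control, 20 µM dose yields 30% or more activation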
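Test system: CHO-XBP1 luciferase reporter cells | Buffer or medium: Serum-containing F12 medium, 10% FBS | Schedule: 6 h compound exposure at 37 °C, 5% CO2 | Detection: Steady-Glo luciferase glow luminescence, 10 min after reagent addition | Read-out basis: Activation, % of tunicamycin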
CHOP UPR activ – apoptotic UPR (CHOP) activation; AID 449763; activation, % at 10 µM; 330,000 compounds, 0.34% hits; CHO-CHOP luciferase reporter, luminescence; percent of tunicamycin response over DMSO baseline;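 active = at 10 µM dose, activation of 40% or more, normalized to positive control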
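System: CHO CHOP reporter cells. Amount: 500 cells per well. Buffer or medium: F12 medium, 10% FBS. Compound dosing: one dose, 10 µM in 0.5% DMSO. Incubation: 6 h compound exposure at 37 °C after overnight seeding. Technique: Steady-Glo luciferase luminescence. Benchmarks: tunicamycin and DMSO controls.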
ANO1 block – mouse TMEM16A channel inhibition, primary screen; Q8BHY3; HEK293 TMEM16A/YFP iodide influx fluorescence, ionomycin; normalized B-score (activity score, 25-100; higher = stronger inhibition) at 10 µM; 310,000 compounds, 1.2% hits; AID 588511;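 active = ratio plate-corrected score three or more library SD toward inhibition, starting fluorescence score within five deviations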;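 note: score derived from kinetic fluorescence span divided by baseline fluorescence per well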
Target sequence (Q8BHY3 whole entry, looked up): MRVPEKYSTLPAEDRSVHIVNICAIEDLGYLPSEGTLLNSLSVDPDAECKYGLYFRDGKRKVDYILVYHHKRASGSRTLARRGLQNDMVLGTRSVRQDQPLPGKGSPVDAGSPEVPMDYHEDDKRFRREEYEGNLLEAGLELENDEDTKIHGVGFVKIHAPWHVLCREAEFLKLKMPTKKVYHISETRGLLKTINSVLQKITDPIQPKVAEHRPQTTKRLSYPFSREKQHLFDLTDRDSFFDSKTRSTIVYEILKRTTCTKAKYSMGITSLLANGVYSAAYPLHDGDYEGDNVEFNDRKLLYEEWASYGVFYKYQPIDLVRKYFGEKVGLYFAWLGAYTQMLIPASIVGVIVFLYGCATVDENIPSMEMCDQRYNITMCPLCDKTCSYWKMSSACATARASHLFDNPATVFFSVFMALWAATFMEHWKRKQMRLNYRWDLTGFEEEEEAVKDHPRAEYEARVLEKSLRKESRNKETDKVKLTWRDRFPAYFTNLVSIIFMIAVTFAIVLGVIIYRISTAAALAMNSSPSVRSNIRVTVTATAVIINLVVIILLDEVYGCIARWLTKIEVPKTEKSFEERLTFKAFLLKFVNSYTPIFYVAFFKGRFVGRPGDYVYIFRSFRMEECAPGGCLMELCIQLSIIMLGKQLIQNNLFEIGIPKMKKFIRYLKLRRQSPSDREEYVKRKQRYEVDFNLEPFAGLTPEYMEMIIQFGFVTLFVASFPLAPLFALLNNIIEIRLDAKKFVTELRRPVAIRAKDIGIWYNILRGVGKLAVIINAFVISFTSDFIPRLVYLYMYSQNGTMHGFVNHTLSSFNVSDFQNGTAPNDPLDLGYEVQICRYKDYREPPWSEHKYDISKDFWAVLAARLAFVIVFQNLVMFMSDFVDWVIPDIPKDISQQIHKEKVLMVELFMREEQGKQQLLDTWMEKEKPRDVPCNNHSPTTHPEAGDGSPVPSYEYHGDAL
CHOP inh – inhibitors of CHOP induction in ER stress response. CHO-K1 CHOP-promoter luciferase, tunicamycin-induced, 15-18 h. inhibition, % at 10 µM. 220,000 compounds, 3.8% hits;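 active = compounds that reduced the stress-induced luciferase reporter signal by more than about 70% of percent inhibition, limit read from the data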
Hep lipid drop – hepatic lipid droplet formation modulation; 240,000 compounds, 0.4% hits; AML12 mouse hepatocytes, oleate lipid droplets, BODIPY imaging; AID 1656; inhibition, % at 6.5 µM;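 active = lipid droplet intensity inhibited by at least 50%, with more than 500 cells counted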
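Technique: fluorescence imaging, 20x objective, two fields per well / Assay system: AML12 hepatocytes (mouse) / Measure: % inhibition of lipid droplet signal / Doses: 6.5 µM single-point dosing / Incubation: overnight exposure / Reagent: 100 µM oleic acid challenge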
ANO1 activ – activates or potentiates the mouse TMEM16A chloride channel. Q8BHY3. HEK293 TMEM16A/YFP-H148Q/I152L, iodide quench fluorescence; active compounds read low. B-score at 10 µM. 340,000 compounds, 0.3% hits;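 active = fluorescence-ratio B-score plate-corrected deviation score at least 3 library SD below zero, with starting fluorescence score within 5 deviations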;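 note: channel opened by trigger with iodide after compound preincubation; score built on the fluorescence ratio of max minus min over baseline; more negative score means more quench and so TMEM16A activation or potentiation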
Each line names hits and unclear results; the compound was inactive in the other large screens. An excerpt weighted towards active compounds, which were near 4.2% of everything screened.

CCn1c(O)c(C=Nc2ccccc2)sc1=S	none (no result: ANO1 activ)
CC(=O)n1cc(CO)c2ccccc21	none (no result: CHOP inh)
CCN(CC)S(=O)(=O)c1cccc(C(=O)Oc2cccc(NC(=O)c3cccs3)c2)c1	none
Cc1ccc(SC(C)c2nc(-c3ccccc3)no2)cc1 (centres undefined)	CHOP inh 72
CCN(CC(=O)Nc1ccccc1Br)C1CCCCC1	CHOP inh 73
O=C(CSc1nc(-c2ccccc2)cc(C(F)(F)F)n1)NCc1cccs1	CHOP inh 82
OCC1(Cc2cccc(C(F)(F)F)c2)CCN(Cc2cc3ccccc3o2)CC1	CHOP inh 89
O=c1c2ccccc2ncn1CCCOc1ccccc1[N+](=O)[O-]	ANO1 block 25 (no result: Hep lipid drop)
COc1ccc(N2C(=O)CSC23C(=O)N2c4c(cccc43)C(C)=CC2(C)C)cc1 (centres undefined)	CHOP inh 75
CC1(C)CC(C)(O)P(=O)(c2ccccc2)O1 (centres undefined)	none
CNC(=O)[C@H]1O[C@@H](n2cnc3c(NCc4cccc(I)c4)ncnc32)C(O)[C@H]1O (some centres undefined)	none (no result: XBP1 UPR activ, CHOP UPR activ, ANO1 block, Hep lipid drop, ANO1 activ)
COC(=O)c1ccccc1NC(=O)c1sc(=S)n(C)c1N	CHOP inh 82 (no result: Hep lipid drop)
COc1ccc(C(c2nnnn2C2CCCC2)N2CCC(C)CC2)cc1 (centres undefined)	CHOP inh 82.9
CCn1cc(/C=C(\NC(=O)c2ccc(OC)c(OC)c2)C(=O)NCCCN2CCOCC2)c2ccccc21	ANO1 activ -43 (no result: ANO1 block, CHOP inh)
CC(=O)N1CCN(S(=O)(=O)c2cccc(C(=O)Nc3cc(C(F)(F)F)ccc3N3CCOCC3)c2)CC1	none (no result: CHOP inh)
C[C@@H](NC(=O)c1[nH]cnc1C(=O)Nc1ccon1)c1ccccc1	none (no result: ANO1 block, CHOP inh, Hep lipid drop)
CCCCCCCCC(=O)NNC(=O)c1c(O)c2ccccc2n(CC)c1=O	none
COc1cc(C(=O)NCCCN(C)C)ccc1OCC(=O)Nc1cccc(C(F)(F)F)c1	none
N#C/C(=N\Nc1ccc(Cl)cc1)C(N)=S	ANO1 block 100
Cc1ccc(N=N/C(=C\O)C(=O)c2ccncc2)cc1	CHOP inh 88.6
CCCOc1ccc(NC(=O)C2CC(=O)N/C(=N/N=C(\C)CCc3ccc4c(c3)OCO4)S2)cc1 (centres undefined)	CHOP inh 78.1
Cc1cc[n+](Cc2ccccc2)c(N)c1	none (no result: CHOP inh, Hep lipid drop)
COc1cc(/C=N/NC(N)=O)cc(Br)c1OCc1ccc(C)cc1	CHOP inh 82.5
CCn1c(=NC(=O)c2cccc(N3C(=O)CCC3=O)c2)sc2c(OC)ccc(OC)c21	ANO1 activ -6.38
Cc1ccc(S(=O)(=O)N2CCC(=O)N(C(COCc3cccc(C(F)(F)F)c3)Cc3ccccc3)CC2)cc1 (centres undefined)	ANO1 activ -19
CC(=O)NCCOc1nc(N2CCCCC2)nc(N2CCCCC2)n1	ANO1 activ -7.01
Cc1cc(C)n2cc(COc3ccc4ccccc4c3)nc2n1	none
CC1(C)Cc2c(C#N)c(N3CCN(C(=O)c4ccco4)CC3)nc(Cc3ccccc3)c2CO1	CHOP inh 88 (no result: Hep lipid drop)
CCOc1ccc(-c2nnn(CC(=O)NCc3ccc(F)cc3)n2)cc1OCC	CHOP inh 81.0 (no result: Hep lipid drop)
Oc1c(C=Nc2ccccc2)sc(=S)n1Cc1ccccc1	CHOP inh 80
COc1cc(/C=N/NC(=O)CCn2c3ccccc3c3ccccc32)ccc1O	ANO1 block 25
Cc1cccc(NC(=O)Nc2ccc(C)cc2Br)c1	CHOP inh 90
COC(=O)Cc1[nH]n(-c2ccccc2)c(=O)c1C(C)=Nc1ccccc1	none
Cc1ccc(-c2oc3ccccc3c(=O)c2O)cc1	CHOP inh 72
COC(=O)c1ccc(C(=O)NC(=S)Nc2ccc3nc(SC)sc3c2)cc1	CHOP inh 72
Cc1cc(C)c(NC(=O)C2CC(=O)N(C3CCCC3)C2)c(C)c1 (centres undefined)	none (no result: ANO1 block, CHOP inh, Hep lipid drop)
COc1ccc(N/N=C/c2c(C(=O)O)ccc3ccccc23)cc1	CHOP inh 96
CCC(c1nnnn1C1CCCC1)N1CCN(c2cccc(OC)c2)CC1 (centres undefined)	none
O=C(CSc1nnc(-c2c[nH]c3ccccc23)o1)N(Cc1ccccc1)c1ccc(F)cc1	CHOP inh 71
CCC(C)c1ccc(NC(=S)NC2CCN(Cc3ccccc3)CC2)cc1 (centres undefined)	CHOP inh 86.8
CC(C)C1Cc2c(sc3ncnc(NN)c23)CO1 (centres undefined)	none (no result: CHOP inh)
O=C1CN(C(=O)COC(=O)CCc2ccccc2O)c2ccccc2N1	none (no result: ANO1 block, CHOP inh, Hep lipid drop)
CC(=O)NC(CC(=O)Nc1ccc(S(=O)(=O)NC2=NCCCCC2)cc1)c1ccccc1 (centres undefined)	none (no result: ANO1 block, CHOP inh, Hep lipid drop)
CC(C)(C)OC(=O)CNC(=O)c1nc[nH]c1C(=O)NCC(=O)OC(C)(C)C	none
COc1cc(/C=C/C(=O)Nc2nnc(CC(C)(C)C)s2)cc(OC)c1OC	CHOP inh 90
Cc1nnc(SCC(=O)Nc2ccc(OC(F)F)c(Cl)c2)n(N)c1=O	none (no result: ANO1 block, CHOP inh, Hep lipid drop)
CCC(C)(C)c1ccc(OCCCC[n+]2ccccc2)c(C(C)(C)CC)c1	none
CC(C)C(OC(=O)c1oc2ccccc2c1CSC1CCCCC1)C(=O)NC(N)=O (centres undefined)	none (no result: ANO1 activ)
O=C1CCC/C=C/C[C@H](CC(=O)N(CCO)Cc2ccccc2)C(=O)N[C@@H](Cc2ccccc2)CO1	none (no result: ANO1 block, CHOP inh, Hep lipid drop)
COc1ccc(Nc2nc(NC(C)(C)C)nc(N3CCCC3)n2)c(OC)c1	CHOP inh 84 (no result: Hep lipid drop)
Cc1cc(CC(=O)O)c2oc(-c3ccoc3)cc(=O)c2c1	none (no result: CHOP inh, Hep lipid drop)
CC(C)OC(=O)c1cc2c(ccn2C)n1CC(=O)N1CCC(Cc2ccccc2)CC1	CHOP inh 70 (no result: Hep lipid drop)
O=C(CC(=O)c1cc(Cl)ccc1O)c1ccccc1	CHOP inh 110
CCOC(=O)c1cc(C)nc(Sc2ccc(C)cc2)c1C#N	none
Cc1ccc(S(=O)(=O)N2CCCCC2)cc1NC(=O)Cn1ncc(Cl)c(Cl)c1=O	none (no result: ANO1 block, CHOP inh, Hep lipid drop)
